Positions count from the first letter of the chain named. Numbers in names are those of the source. Like-named read-outs stand apart in the source and are kept apart here. Values belong to the molecule of their own block, whether it stands above or below them. Positions of bridges follow the written chain, without caps; N, C: chain ends. Non-standard residues stand in square brackets, D forms with d. Residues, ends and D or L forms follow the SMILES beside them. R8 = C=CCCCCCC[C@@](C)(N)C(=O)O; S5 = C=CCCC[C@](C)(N)C(=O)O
Tests used:
HEK293T cells [1] = experiment: LC3-II and p62 Western blots after peptide treatment, HEK293T cells; assay type: cell-based; details: 3 h
Procedure, shortened: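 HEK293T cells were treated 3 h with peptide or scrambled Tat control at 10 µM (low) or 20 µM (high) in the culture medium, without or with chloroquine. Lysates were Western blotted for LC3-I/LC3-II lipidation and p62 levels.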

[2] = target: Beclin 1 coiled-coil domain (Rattus norvegicus, UniProt Q91XJ1); experiment: ITC binding of designed peptides to Beclin 1 coiled-coil domain
EGFR [3] = experiment: EGFR degradation assay, HEK293T cells; assay type: cell-based; details: n = 3
Procedure, shortened: (§1)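 Overexpression arm: cells were transfected with FLAG-UVRAG wild-type or Leu-to-Glu mutants, or vector. Cells were washed in PBS, serum-starved overnight in DMEM, then given DMEM with 20 mM Hepes, 0.2% BSA and 200 ng/mL EGF. Peptide arm: 20 µM peptide or control was added together with EGF. At each time point, 20 µg lysate was immunoblotted for EGFR, normalized to β-actin and to time 0. Three independent experiments, mean ± SEM.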

EGFR [4] = experiment: EGFR degradation assay, A549 cells; assay type: cell-based; details: n = 3
Procedure, shortened: as §1

[5] = system: Beclin 1 self-association; experiment: Co-IP of Beclin 1 self-association; assay type: cell-based; details: HEK293T
Procedure, shortened: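 HEK293T cells co-transfected with GFP- and His-tagged Beclin 1. Peptide (stock 20 mM in water) was added at 20 µM either to the culture medium 6 h after transfection or to the lysate after lysis. A scrambled, unstapled Tat-fused control peptide was used at the same concentration. His-Beclin 1 association was then probed by co-IP.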

[6] = system: Beclin 1–Atg14L interaction; experiment: Co-IP of Beclin 1–Atg14L interaction, HEK293T; assay type: cell-based; details: peptide 20 μM added to cell lysate
[7] = system: Beclin 1–UVRAG interaction; experiment: Co-IP of Beclin 1–UVRAG interaction, HEK293T; assay type: cell-based; details: peptide 20 μM added to cell lysate
[8] = system: HeLa cells stably expressing GFP-LC3; experiment: Confocal imaging of GFP-LC3 puncta in HeLa cells stably expressing GFP-LC3; assay type: cell-based; details: HeLa GFP-LC3, 3 h, n = 3
Procedure, shortened: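 HeLa cells stably expressing GFP-LC3 were treated 3 h with peptide, scrambled control or water vehicle, with or without 25 µM chloroquine. Cells were imaged by confocal microscopy and GFP-LC3 puncta per cell were counted. Values are mean ± SEM, n = 3.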

HEK293T cells [9] = experiment: MTT cytotoxicity / cell viability, HEK293T cells; assay type: cell-based; details: 12.5 and 25 µM, 5 h
A549 cells = experiment: MTT cytotoxicity / cell viability, A549 cells; assay type: cell-based; details: 12.5 and 25 µM, 5 h
EGFR [10] = experiment: EGFR degradation assay, H1975 cells; assay type: cell-based; details: peptide 20 μM, 15 h after EGF, n = 3
Procedure, shortened: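 H1975 cells were serum-starved overnight in DMEM, then stimulated with 200 ng/mL EGF in DMEM with 20 mM Hepes and 0.2% BSA, together with 20 µM peptide or scrambled control. At each time point, 20 µg lysate was immunoblotted for EGFR. EGFR was normalized to β-actin and to time 0, from three independent experiments.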

UVRAG coiled-coil domain [11] = experiment: ITC
Sequence of UVRAG coiled-coil domain (Q8K245 whole entry, the tested form may be a part): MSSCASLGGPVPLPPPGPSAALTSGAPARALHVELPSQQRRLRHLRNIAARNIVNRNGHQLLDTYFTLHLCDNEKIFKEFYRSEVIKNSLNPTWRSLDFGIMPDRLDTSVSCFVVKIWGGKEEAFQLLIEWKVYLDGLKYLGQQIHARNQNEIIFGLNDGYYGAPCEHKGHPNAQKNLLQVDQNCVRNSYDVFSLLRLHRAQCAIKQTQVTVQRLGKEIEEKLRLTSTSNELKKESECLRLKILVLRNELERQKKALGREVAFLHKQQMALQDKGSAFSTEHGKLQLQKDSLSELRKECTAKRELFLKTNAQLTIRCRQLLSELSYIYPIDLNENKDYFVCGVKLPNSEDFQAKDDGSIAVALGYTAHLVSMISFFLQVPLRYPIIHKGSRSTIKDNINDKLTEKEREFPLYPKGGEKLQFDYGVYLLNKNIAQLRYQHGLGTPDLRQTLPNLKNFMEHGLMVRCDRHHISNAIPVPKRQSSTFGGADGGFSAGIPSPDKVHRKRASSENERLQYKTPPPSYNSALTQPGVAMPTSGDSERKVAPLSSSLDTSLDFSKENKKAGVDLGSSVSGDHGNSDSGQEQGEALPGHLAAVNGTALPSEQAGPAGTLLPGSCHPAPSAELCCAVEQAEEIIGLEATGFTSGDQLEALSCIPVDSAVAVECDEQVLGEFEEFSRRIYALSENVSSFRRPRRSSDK

UVRAG coiled-coil domain [12] = experiment: ITC; remark: listed apart in the source
UVRAG coiled-coil domain [13] = assay type: binding; details: ITC, relative to wild type
[14] = system: endogenous Beclin 1; EGFR; details: EGF-stimulated endocytic transport and lysosomal degradation of EGFR; cited from earlier work

Molecule: CCN(CC)CCCC(C)Nc1ccnc2cc(Cl)ccc12 (stereo not drawn) [CQ, chloroquine, reference compound]
- p62 level with CQ treatment (HEK293T cells [1]; with CQ, even with Tat-SP4): elevated the p62 level

Molecule: CC[C@H](C)[C@H](NC(=O)[C@H](CC(C)C)NC(=O)[C@H](CCCNC(=N)N)NC(=O)[C@H](CCCNC(=N)N)NC(=O)[C@H](CCCNC(=N)N)NC(=O)[C@H](CCCNC(=N)N)NC(=O)[C@H](CCC(N)=O)NC(=O)[C@H](CCCNC(=N)N)NC(=O)[C@H](CCCNC(=N)N)NC(=O)[C@H](CCCCN)NC(=O)[C@H](CCCCN)NC(=O)[C@H](CCCNC(=N)N)NC(=O)CNC(=O)[C@H](Cc1ccc(O)cc1)NC(C)=O)C(=O)N[C@@H](CO)C(=O)N[C@@H](CCC(=O)O)C(=O)N[C@@H](CC(C)C)C(=O)N[C@]1(C)CCCCCCC=CCCC[C@@](C)(C(=O)N[C@@H](C)C(N)=O)NC(=O)[C@H](CCCNC(=N)N)NC(=O)[C@H](CCC(N)=O)NC(=O)[C@H](CCCCN)NC(=O)[C@H](CCC(=O)O)NC(=O)[C@H](CCCNC(=N)N)NC(=O)[C@H](CC(=O)O)NC1=O [Tat-SP4] (Ac-YGRKKRRQRRRRLISEL[R8]DREKQR[S5]A-NH2; staple 18-25)
- Kd [2]: ~6.8 µM
- EGFR remaining (EGFR [3]; peptide 20 μM, 60 min post EGF (200 ng/mL)): ~30%
- EGFR remaining (EGFR [4]; A549, peptide 20 μM, 2 h after EGF): ~75%
- EGFR remaining (EGFR [4]; A549, peptide 20 μM, 5 h after EGF): ~25%
- Beclin 1 self-association (His-Beclin 1 pulled down by GFP-Beclin 1) ([5]; peptide 20 μM added to cell lysate): moderately reduced
- Beclin 1 self-association (His-Beclin 1 pulled down by GFP-Beclin 1) ([5]; peptide 20 μM added to cell medium 6 h posttransfection): more prominent
- endogenous Beclin 1 pulled down by Atg14L-GFP [6]: significantly enhanced
- endogenous Beclin 1 pulled down by FLAG-UVRAG [7]: significantly more endogenous Beclin 1
- increase in GFP-LC3 dot numbers (autophagosomes) ([8]; absence of CQ): approximately twofold
- increase in GFP-LC3 dot numbers (autophagosomes) ([8]; presence of 25 μM CQ): approximately twofold
- cytotoxicity (MTT) (HEK293T cells [9]): negligible cytotoxicity
- cytotoxicity (MTT) (A549 cells): negligible cytotoxicity
- increase in LC3-II level (HEK293T cells [1]; 10 μM, with CQ, n = 3): approximately threefold
- increase in LC3-II level (HEK293T cells [1]; 10 μM, without CQ, n = 3): approximately twofold
- increase in LC3-II level (HEK293T cells [1]; 20 μM, with CQ, n = 3): approximately fivefold
- increase in LC3-II level (HEK293T cells [1]; 20 μM, without CQ, n = 3): approximately threefold
- reduction of p62 level (HEK293T cells [1]; without CQ, n = 3): ~50%
- EGFR degradation (EGFR [10]): ~50%

Molecule: CC[C@H](C)[C@H](NC(=O)[C@H](CC(C)C)NC(=O)[C@H](CC(C)C)NC(=O)[C@H](CCCNC(=N)N)NC(=O)[C@H](CCCNC(=N)N)NC(=O)[C@H](CCCNC(=N)N)NC(=O)[C@H](CCC(N)=O)NC(=O)[C@H](CCCNC(=N)N)NC(=O)[C@H](CCCNC(=N)N)NC(=O)[C@H](CCCCN)NC(=O)[C@H](CCCCN)NC(=O)[C@H](CCCNC(=N)N)NC(=O)CNC(=O)[C@H](Cc1ccc(O)cc1)NC(C)=O)C(=O)N[C@@H](CO)C(=O)N[C@@H](CCC(=O)O)C(=O)N[C@@H](CC(C)C)C(=O)N[C@]1(C)CCCCCCC=CCCC[C@@](C)(C(=O)N[C@@H](C)C(N)=O)NC(=O)[C@H](CCCNC(=N)N)NC(=O)[C@H](CCC(N)=O)NC(=O)[C@H](CCCCN)NC(=O)[C@H](CCC(=O)O)NC(=O)[C@H](CCCNC(=N)N)NC(=O)[C@H](CC(=O)O)NC1=O [Tat-SP9] (Ac-YGRKKRRQRRRLLISEL[R8]DREKQR[S5]A-NH2; staple 18-25; N-terminus and C-terminus assumed)
- Kd [2]: ~56.2 µM

- Kd (UVRAG coiled-coil domain [11]): 3 µM
- Kd (UVRAG coiled-coil domain [12]): 300 nM
Molecule: Beclin 1 coiled-coil domain (from UniProt Q91XJ1 174-264) (domain or fragment)

- Kd (UVRAG coiled-coil domain [11]): 10 µM
Molecule: Beclin 1 coiled-coil region L210E (from UniProt Q91XJ1 174-264) (domain or fragment)

- Kd (UVRAG coiled-coil domain [11]): 10 µM
Molecule: Beclin 1 coiled-coil region R203E (from UniProt Q91XJ1 174-264) (domain or fragment)

- reduction of binding affinity of Beclin 1–UVRAG interaction (UVRAG coiled-coil domain [13]): approximately three- to fivefold
B1: R203E (protein)
chain: DSEQLQRELKELALEEERLIQELEDVEKNEKVVAENLEKVQAEAERLDQEEAQYQREYSEFKRQQLELDDELKSVENQMRYAQMQLDKLKK

- reduction of binding affinity of Beclin 1–UVRAG interaction (UVRAG coiled-coil domain [13]): approximately three- to fivefold
B2: L210E (protein)
chain: B1 chain with E30R, L37E

B3: wild-type UVRAG: wild-type UVRAG (full length Mus musculus in cells; coiled-coil construct in vitro) (protein)
chain: MSASASVGGPVPQPPPGPAAALPPGSAARALHVELPSQQRRLRHLRNIAARNIVNRNGHQLLDTYFTLHLCSTEKIYKEFYRSEVIKNSLNPTWRSLDFGIMPDRLDTSVSCFVVKIWGGKENIYQLLIEWKVCLDGLKYLGQQIHARNQNEIIFGLNDGYYGAPFEHKGYSNAQKTILLQVDQNCVRNSYDVFSLLRLHRAQCAIKQTQVTVQKIGKEIEEKLRLTSTSNELKKKSECLQLKILVLQNELERQKKALGREVALLHKQQIALQDKGSAFSAEHLKLQLQKESLNELRKECTAKRELFLKTNAQLTIRCRQLLSELSYIYPIDLNEHKDYFVCGVKLPNSEDFQAKDDGSIAVALGYTAHLVSMISFFLQVPLRYPIIHKGSRSTIKDNINDKLTEKEREFPLYPKGGEKLQFDYGVYLLNKNIAQLRYQHGLGTPDLRQTLPNLKNFMEHGLMVRCDRHHTSSAIPVPKRQSSIFGGADVGFSGGIPSPDKGHRKRASSENERLQYKTPPPSYNSALAQPVTTVPSMGETERKITSLSSSLDTSLDFSKENKKKGEDLVGSLNGGHANVHPSQEQGEALSGHRATVNGTLLPSEQAGSASVQLPGEFHPVSEAELCCTVEQAEEIIGLEATGFASGDQLEAFNCIPVDSAVAVECDEQVLGEFEEFSRRIYALNENVSSFRRPRRSSDK
modifications: left off: FLAG, end not stated, kept
- EGFR remaining (EGFR [3]; UVRAG overexpression, 120 min post EGF (200 ng/mL)): ~10%
- EGFR remaining (EGFR [4]; A549, UVRAG overexpression, 3 h after EGF (200 ng/mL)): ~40%
- EGFR remaining (EGFR [4]; A549, UVRAG overexpression, 5 h after EGF (200 ng/mL)): ~5%
- endolysosomal trafficking on overexpression [14]: enhanced endolysosomal trafficking

From publication PMC6016778 (Proceedings of the National Academy of Sciences of the …, 2018)
